Measured values: ChEMBL document CHEMBL3822397, “Synthesis and bioevaluation of novel benzodipyranone derivatives as P-glycoprotein inhibitors for multidrug resistance reversal agents” (Eur J Med Chem, 2016)
Calls of active or inactive are those of the source. The rule behind the calls is not given here.

Assays:
[1] = Potentiation of vincristine-induced cytotoxicity in human HeLaS3 assessed as reduction in vincristine IC50 at 10 uM after 72 hrs by SRB assay relative to control; assay type: functional, HeLa S3
[2] = molecular target: T1, ATP-dependent translocase ABCB1 (Homo sapiens, UniProt P08183); assay: Inhibition of full length human ABCB1 expressed in Flp-In-293 cells at 5 uM incubated for 30 mins by calcein-AM uptake assay relative to control; assay type: cell-based; settings: 0.5 h
[3] = molecular target: T1, ATP-dependent translocase ABCB1; assay: Inhibition of full length human ABCB1 expressed in Flp-In-293 cells assessed as potentiation of vincristine-induced cytotoxicity at 10 uM after 72 hrs by SRB assay relative to control; assay type: cell-based
[4] = molecular target: T1, ATP-dependent translocase ABCB1; assay: Inhibition of ABCB1 in human KBVIN cells assessed as potentiation of paclitaxel-induced cytotoxicity at 10 uM after 72 hrs by SRB assay relative to control; assay type: cell-based
[5] = molecular target: T1, ATP-dependent translocase ABCB1; assay: Inhibition of full length human ABCB1 expressed in Flp-In-293 cells assessed as potentiation of paclitaxel-induced cytotoxicity at 8 uM after 72 hrs by SRB assay relative to control; assay type: cell-based
[6] = molecular target: T1, ATP-dependent translocase ABCB1; assay: Inhibition of full length human ABCB1 expressed in Flp-In-293 cells assessed as potentiation of doxorubicin-induced cytotoxicity at 10 uM after 72 hrs by SRB assay relative to control; assay type: cell-based
HEK293 [7] = assay: Potentiation of doxorubicin-induced cytotoxicity in Flp-In-293 cells assessed as reduction in doxorubicin IC50 at 10 uM after 72 hrs by SRB assay relative to control; assay type: functional, Homo sapiens
HEK293 [8] = assay: Potentiation of paclitaxel-induced cytotoxicity in Flp-In-293 cells assessed as reduction in paclitaxel IC50 at 10 uM after 72 hrs by SRB assay relative to control; assay type: functional, Homo sapiens
[9] = Potentiation of paclitaxel-induced cytotoxicity in human HeLaS3 assessed as reduction in paclitaxel IC50 at 10 uM after 72 hrs by SRB assay relative to control; assay type: functional, HeLa S3
HEK293 [10] = assay: Potentiation of vincristine-induced cytotoxicity in Flp-In-293 cells assessed as reduction in vincristine IC50 at 10 uM after 72 hrs by SRB assay relative to control; assay type: functional, Homo sapiens
[11] = molecular target: T1, ATP-dependent translocase ABCB1; assay: Inhibition of full length human ABCB1 expressed in Flp-In-293 cells at 2.5 uM incubated for 30 mins by calcein-AM uptake assay relative to control; assay type: cell-based; settings: 0.5 h
HEK293 [12] = assay: Downregulation of ABCB1 mRNA expression in Flp-In-293 cells transfected with full length human ABCB1 at 5 uM after 72 hrs by RT-PCR analysis; assay type: functional, cell-based
Summary of the method: (§1)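 ABCB1 mRNA measured after treating ABCB1/Flp-In-293 cells with test compounds for 72 hr. Data given as mean ± SE of three experiments, each in triplicate.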

[13] = Potentiation of vincristine-induced cytotoxicity in human HeLaS3 assessed as reduction in vincristine IC50 at 8 uM after 72 hrs by SRB assay relative to control; assay type: functional, HeLa S3
[14] = molecular target: T1, ATP-dependent translocase ABCB1; assay: Inhibition of ABCB1 in human KBVIN cells assessed as potentiation of vincristine-induced cytotoxicity at 8 uM after 72 hrs by SRB assay relative to control; assay type: cell-based
[15] = molecular target: T1, ATP-dependent translocase ABCB1; assay: Inhibition of full length human ABCB1 expressed in Flp-In-293 cells assessed as potentiation of doxorubicin-induced cytotoxicity at 8 uM after 72 hrs by SRB assay relative to control; assay type: cell-based
[16] = molecular target: T1, ATP-dependent translocase ABCB1; assay: Inhibition of full length human ABCB1 expressed in Flp-In-293 cells assessed as potentiation of vincristine-induced cytotoxicity at 8 uM after 72 hrs by SRB assay relative to control; assay type: cell-based
[17] = molecular target: T1, ATP-dependent translocase ABCB1; assay: Inhibition of ABCB1 in human KBVIN cells assessed as potentiation of paclitaxel-induced cytotoxicity at 8 uM after 72 hrs by SRB assay relative to control; assay type: cell-based
[18] = molecular target: T1, ATP-dependent translocase ABCB1; assay: Inhibition of full length human ABCB1 expressed in Flp-In-293 cells assessed as potentiation of paclitaxel-induced cytotoxicity at 10 uM after 72 hrs by SRB assay relative to control; assay type: cell-based
HEK293 [19] = assay: Potentiation of paclitaxel-induced cytotoxicity in Flp-In-293 cells assessed as reduction in paclitaxel IC50 at 8 uM after 72 hrs by SRB assay relative to control; assay type: functional, Homo sapiens
HEK293 [20] = assay: Potentiation of doxorubicin-induced cytotoxicity in Flp-In-293 cells assessed as reduction in doxorubicin IC50 at 8 uM after 72 hrs by SRB assay relative to control; assay type: functional, Homo sapiens
[21] = Potentiation of paclitaxel-induced cytotoxicity in human HeLaS3 assessed as reduction in paclitaxel IC50 at 8 uM after 72 hrs by SRB assay relative to control; assay type: functional, HeLa S3
HEK293 [22] = assay: Potentiation of vincristine-induced cytotoxicity in Flp-In-293 cells assessed as reduction in vincristine IC50 at 8 uM after 72 hrs by SRB assay relative to control; assay type: functional, Homo sapiens
[23] = molecular target: T1, ATP-dependent translocase ABCB1; assay: Inhibition of ABCB1 in human KBVIN cells assessed as potentiation of vincristine-induced cytotoxicity at 10 uM after 72 hrs by SRB assay relative to control; assay type: cell-based
HEK293 [24] = assay: Effect on ABCB1 mRNA expression in Flp-In-293 cells at 5 uM after 72 hrs by RT-PCR analysis; assay type: ADME, cell-based; settings: human, flp-in-293, 72 h; summary of the method: as §1

T1 sequence (P08183 whole entry): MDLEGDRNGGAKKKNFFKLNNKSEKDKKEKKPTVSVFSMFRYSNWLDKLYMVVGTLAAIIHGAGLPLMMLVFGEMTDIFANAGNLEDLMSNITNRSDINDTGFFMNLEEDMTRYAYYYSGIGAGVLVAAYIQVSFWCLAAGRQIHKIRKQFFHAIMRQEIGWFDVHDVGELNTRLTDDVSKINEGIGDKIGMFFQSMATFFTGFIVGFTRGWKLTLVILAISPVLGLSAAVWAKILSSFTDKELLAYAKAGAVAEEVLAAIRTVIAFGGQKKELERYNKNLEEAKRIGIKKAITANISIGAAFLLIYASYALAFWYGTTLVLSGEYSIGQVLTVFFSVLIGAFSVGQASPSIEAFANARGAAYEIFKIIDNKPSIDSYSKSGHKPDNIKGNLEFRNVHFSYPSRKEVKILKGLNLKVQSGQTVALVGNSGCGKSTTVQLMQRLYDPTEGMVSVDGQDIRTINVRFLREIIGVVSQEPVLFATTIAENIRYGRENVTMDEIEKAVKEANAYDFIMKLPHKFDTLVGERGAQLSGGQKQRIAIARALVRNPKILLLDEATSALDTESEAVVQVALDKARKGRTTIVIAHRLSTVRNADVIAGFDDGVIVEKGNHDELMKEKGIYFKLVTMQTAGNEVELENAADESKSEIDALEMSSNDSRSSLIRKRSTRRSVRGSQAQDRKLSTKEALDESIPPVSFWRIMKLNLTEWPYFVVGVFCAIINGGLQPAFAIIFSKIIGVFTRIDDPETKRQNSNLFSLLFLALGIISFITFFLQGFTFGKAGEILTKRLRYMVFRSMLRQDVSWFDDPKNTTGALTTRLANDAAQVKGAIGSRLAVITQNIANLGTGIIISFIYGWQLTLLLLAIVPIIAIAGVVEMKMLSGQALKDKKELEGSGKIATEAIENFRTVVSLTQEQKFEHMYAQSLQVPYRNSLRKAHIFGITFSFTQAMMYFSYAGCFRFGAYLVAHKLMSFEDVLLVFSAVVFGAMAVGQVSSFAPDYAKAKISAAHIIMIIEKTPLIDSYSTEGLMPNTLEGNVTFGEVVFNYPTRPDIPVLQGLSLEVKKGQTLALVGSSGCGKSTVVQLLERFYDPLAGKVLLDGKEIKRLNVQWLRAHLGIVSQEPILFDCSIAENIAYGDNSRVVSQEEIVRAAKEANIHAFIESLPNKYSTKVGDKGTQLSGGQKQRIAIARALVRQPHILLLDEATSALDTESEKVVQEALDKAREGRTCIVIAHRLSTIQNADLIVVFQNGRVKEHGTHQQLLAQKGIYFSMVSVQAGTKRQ

| Structure (SMILES) | fold change (FC) [2] | fold change (FC) [3] | fold change (FC) [5] | fold change (FC) [6] | fold change (FC) (HEK293 [7]) | fold change (FC) (HEK293 [8]) | fold change (FC) (HEK293 [10]) | fold change (FC) [11] | Activity (HEK293 [12]) | fold change (FC) [15] | fold change (FC) [16] | fold change (FC) [18] | fold change (FC) (HEK293 [19]) | fold change (FC) (HEK293 [20]) | fold change (FC) (HEK293 [22]) | also measured |
| --- | --- | --- | --- | --- | --- | --- | --- | --- | --- | --- | --- | --- | --- | --- | --- | --- |
| Cc1cccc(-c2coc3c(c(O)cc4occ(-c5cccc(C)c5)c(=O)c43)c2=O)c1 | 2.05 | 21 | 10.8 | 1.6 | 1.6 | 1.8 | 9.1 | 1.58 | Active | 1.4 | 15.6 | 16.1 | 1.5 | 1.2 | 7.8 | fold change (FC) [1]: 8.8; fold change (FC) [4]: 23.1; fold change (FC) [9]: 1.4; fold change (FC) [13]: 4.7; fold change (FC) [14]: 7.4; fold change (FC) [17]: 19; fold change (FC) [21]: 1.1; fold change (FC) [23]: 29.7 |
| COc1ccc(-c2coc3c(c(O)cc4occ(-c5ccc(OC)cc5)c(=O)c43)c2=O)cc1 | 1.84 | 1.6 | 2.1 | 1.7 | 2.1 | 4.2 | 7.1 | 1.54 | inactive | 1.6 | 1.4 | 8.2 | 2.7 | 0.9 | 6.6 | Activity (HEK293 [24]): Non-toxic |
| COc1ccc(-c2coc3c(c(O)cc4occ(-c5ccc(OC)c(OC)c5)c(=O)c43)c2=O)cc1OC | 1.64 | 9.7 | 8.8 | 1.5 | 1.3 | 1.3 | 8.2 | 1.45 | Active | 1.5 | 4.1 | 9.5 | 1 | 1.2 | 7.8 | – |
